Assay results reported in ChEMBL document CHEMBL3425424, “Anti-inflammatory coumarin and benzocoumarin derivatives from Murraya alata” (J Nat Prod, 2015).
pIC50: −log10 of the molar value.

Columns and labels:
[1] = system: RAW264.7; assay: Antiinflammatory activity against mouse RAW264.7 cells assessed as reduction of LPS-induced NO production after 24 hrs; type: functional, cell-based; conditions: RAW264.7, 24 h
How it was run: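 RAW 264.7 murine macrophages were grown in DMEM with 10% FBS, penicillin and streptomycin at 37 °C under 5% CO2. Cells were seeded at 1 × 10^5 per well and given 1.0 μg/mL LPS (E. coli 0111:B4) with or without compound for 24 h at 37 °C. Supernatant NO was read by Griess reagent (10 min, room temperature, dark) at OD 540 nm against a sodium nitrite standard curve. Indomethacin was the positive control; three parallel runs, mean ± SD.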

[2] = system: RAW264.7; assay: Cytotoxicity against mouse RAW264.7 cells assessed as cell survival at 80 uM after 24 hrs by MTT assay; type: cell-based; conditions: raw264.7, 24 h
How it was run: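 Viability of RAW 264.7 murine macrophages was read by MTT assay. Cells were kept in DMEM with 10% FBS, 100 U/mL penicillin and 100 μg/mL streptomycin, humidified, 37 °C, 5% CO2.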

| pIC50 [1] | Compound | Activity [2] |
| --- | --- | --- |
| 4.48 | COc1cc(OC)c2ccc(=O)oc2c1CC=C(C)C | Non-toxic |
| 4.91 | COc1cc(OC)c2ccc(=O)oc2c1CC(C)(C)C=O | Non-toxic |
| 4.91 | COc1cc(OC)c2ccc(=O)oc2c1CC(C)(C)C(=O)O | Non-toxic |
| 4.69 | COc1cc(OC)c2ccc(=O)oc2c1CC(=O)C(C)C | Non-toxic |
| 4.91 | C=C(C)/C=C/c1c(OC)cc(OC)c2ccc(=O)oc12 | Non-toxic |
| 4.69 | COc1cc(OC)c2ccc(=O)oc2c1/C=C/C(C)C | Non-toxic |
| 4.91 | CC(C)=CCc1cc2ccc(=O)oc2c2c1OC(C)(C)C=C2 | Non-toxic |
| 4.84 | C=C(C)/C=C\c1c(OC)cc(OC)c2ccc(=O)oc12 | Non-toxic |
| 4.91 | C=C(C)[C@H](O)[C@H](OCC)c1c(OC)ccc2ccc(=O)oc12 | Non-toxic |
| 4.91 | COc1cc(OC)c2ccc(=O)oc2c1C(=O)C(=O)C(C)C | Non-toxic |
|  | COc1ccc2ccc(=O)oc2c1C(=O)C(=O)C(C)C | Non-toxic |
| 4.86 | COc1cc(OC)c2ccc(=O)oc2c1CC=O | Non-toxic |
| 4.91 | C=C(C)Cc1c(OC)cc(OC)c2ccc(=O)oc12 | Non-toxic |
| 4.55 | COc1cc(OC)c2ccc(=O)oc2c1C/C=C(\C)C=O | Non-toxic |
| 4.47 | CCOC(C)(C)[C@@H](O)Cc1c(OC)c(OC)c(OC)c2ccc(=O)oc12 | Non-toxic |
| 4.91 | COc1c(OC)c(/C=C/C(C)(C)O)c2oc(=O)ccc2c1OC | Non-toxic |

| pIC50 [1] | Compound | Activity [2] |
| --- | --- | --- |
| 4.91 | COc1c(OC)c(CC=C(C)C)c2oc(=O)ccc2c1OC | Non-toxic |
| 5.04 | COc1cc2cc(COC(=O)CC(C)C)ccc2c2oc(=O)ccc12 | Non-toxic |
| 4.91 | COc1cc2cc(C)ccc2c2oc(=O)ccc12 | Non-toxic |
| 4.91 | COc1c(OC)c(CC(O)C(C)(C)O)c2oc(=O)ccc2c1OC (centres undefined) | Non-toxic |
| 4.91 | COc1cc(OC)c2ccc(=O)oc2c1C[C@@H](O)C(C)(C)O | Non-toxic |
| 4.36 | C=C(C)C(O)C(OCC)c1c(OC)ccc2ccc(=O)oc12 (centres undefined) | Non-toxic |
| 4.91 | C=C(C)[C@@H](O)Cc1c(OC)cc(OC)c2ccc(=O)oc12 | Non-toxic |
| 4.91 | COc1ccc2ccc(=O)oc2c1C(O)C(=O)C(C)C (centres undefined) | Non-toxic |
| 5.22 | COc1cc(OC)c2ccc(=O)oc2c1/C=C/C(C)=O | Non-toxic |
| 4.50 | CCOC(C)(C)C(O)Cc1c(OC)cc(OC)c2ccc(=O)oc12 (centres undefined) | Non-toxic |
| 4.91 | COc1cc2c(c3oc(=O)ccc13)C=CC(C)(C)O2 | Non-toxic |
| 4.91 | C=C(C)[C@H](O)[C@H](O)c1c(OC)ccc2ccc(=O)oc12 (relative stereo) | Non-toxic |
| 4.91 | COc1ccc2ccc(=O)oc2c1 [HERNIARIN] | Non-toxic |
| 5.20 | COc1ccc2c(c1)c(CC(=O)O)c(C)n2C(=O)c1ccc(Cl)cc1 [INDOMETHACIN] |  |
| 4.91 | COc1ccc2ccc(=O)oc2c1C(C=O)=C(C)C [MURRALONGIN] | Non-toxic |
| 4.91 | COc1ccc2ccc(=O)oc2c1CC=C(C)C [OSTHOLE] | Non-toxic |

| Compound | pIC50 [1] | Activity [2] |
| --- | --- | --- |
| C=C(C)[C@H](Cc1c(OC)ccc2ccc(=O)oc12)OO | 4.91 | Non-toxic |
